In brackets after ≈: the same amount, converted by molar mass.
Columns and labels:
[1] = system: Pseudomonas aeruginosa; assay: Antibacterial activity against Pseudomonas aeruginosa ATCC 27853 after 24 hrs by broth microdilution method; assay type: functional
How it was run: (§1)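 MIC determined by broth microdilution, three independent replicates. Strains used were P. aeruginosa ATCC 27853, E. faecalis ATCC 10541, E. coli ATCC 11775, S. aureus […] and K. pneumoniae ATCC 13883. Cefotaxime served as positive control.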

[2] = system: Enterococcus faecalis; assay: Antibacterial activity against Enterococcus faecalis ATCC 10541 after 24 hrs by broth microdilution method; assay type: functional; how it was run: as §1
[3] = system: Escherichia coli; assay: Antibacterial activity against Escherichia coli ATCC 11775 after 24 hrs by broth microdilution method; assay type: functional; how it was run: as §1
[4] = system: Staphylococcus aureus; assay: Antibacterial activity against Staphylococcus aureus […] after 24 hrs by broth microdilution method; assay type: functional; how it was run: as §1
[5] = system: Klebsiella pneumoniae; assay: Antibacterial activity against Klebsiella pneumoniae ATCC 13883 after 24 hrs by broth microdilution method; assay type: functional; how it was run: as §1
[6] = Antifungal activity against Microsporum ferrugineum CBS 457.80 after 48 hrs by broth microdilution method; assay type: functional
How it was run: (§2)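 Dermatophyte MICs obtained by broth microdilution in three independent replicates, with griseofulvin as positive control.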

[7] = Cytotoxicity against human HL60 cells after 48 hrs by MTT assay; assay type: functional, cell-based; settings: HL-60, 48 h
How it was run: (§3)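 MTT read-out. Each cell line was exposed in triplicate to a range of concentrations for 48 h, with cisplatin as positive control.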

[8] = Cytotoxicity against human A549 cells after 48 hrs by MTT assay; assay type: functional, cell-based; settings: A549, 48 h; how it was run: as §3
[9] = Cytotoxicity against human SW480 cells after 48 hrs by MTT assay; assay type: functional, cell-based; settings: SW480, 48 h; how it was run: as §3
[10] = system: Microsporum canis; assay: Antifungal activity against Microsporum canis CBS 113480 after 48 hrs by broth microdilution method; assay type: functional; settings: CBS 113480, 48 h; how it was run: as §2
[11] = Antifungal activity against Trichophyton mentagrophytes ATCC 4439 after 48 hrs by broth microdilution method; assay type: functional; how it was run: as §2
[12] = Antifungal activity against Trichophyton ajelloi E1501 after 48 hrs by broth microdilution method; assay type: functional; settings: Arthroderma uncinatum; how it was run: as §2
[13] = Antifungal activity against Trichophyton terrestre after 48 hrs by broth microdilution method; assay type: functional; how it was run: as §2
[14] = Antifungal activity against Epidermophyton floccosum CBS 566.94 after 48 hrs by broth microdilution method; assay type: functional; how it was run: as §2
[15] = Cytotoxicity against human MCF7 cells after 48 hrs by MTT assay; assay type: functional, cell-based; settings: MCF7, 48 h; how it was run: as §3
[16] = Cytotoxicity against human SMMC7721 cells after 48 hrs by MTT assay; assay type: functional, cell-based; settings: SMMC-7721, 48 h; how it was run: as §3
[17] = system: Nannizzia gypsea; assay: Antifungal activity against Microsporum gypseum CBS 118893 after 48 hrs by broth microdilution method; assay type: functional; settings: CBS 118893, 48 h; how it was run: as §2
[18] = DSM 30083 = JCM 1649 = ATCC 11775, 24 h

Row | Molecule | MIC ([1]; ATCC 27853, 24 h) [µM] | MIC ([2]; ATCC 10541, 24 h) [µM] | MIC [3, 18] [µM] | MIC [4] [µM] | MIC ([5]; ATCC 13883, 24 h) [µM] | IC50 [7] [µM] | IC50 [8] [µM] | IC50 [9] [µM] | IC50 [15] [µM] | IC50 [16] [µM] | other results
1 | C/C=C1/CN2CCc3c([nH]c4ccccc34)[C@@H]2C[C@@H]1[C@H](CO)C(=O)OC | 2 (≈ 0.709 µg/mL) | 18 (≈ 6.38 µg/mL) | > 150 | > 150 | > 150 |  |  |  |  |  | 
2 | CC[C@]12CCCN(CC[C@]3(O)C(=O)Nc4ccccc43)[C@H]1OCC2 | 19 (≈ 6.28 µg/mL) | 75 (≈ 24.8 µg/mL) | 19 (≈ 6.28 µg/mL) | 75 (≈ 24.8 µg/mL) | 150 (≈ 49.6 µg/mL) | > 40 | > 40 | > 40 | > 40 | > 40 | MIC [6]: 75 µM (≈ 24.8 µg/mL); MIC [10]: 38 µM (≈ 12.6 µg/mL); MIC [11]: 150 µM (≈ 49.6 µg/mL); MIC [12]: 150 µM (≈ 49.6 µg/mL); MIC [13]: > 150 µM; MIC [14]: 150 µM (≈ 49.6 µg/mL); MIC [17]: 150 µM (≈ 49.6 µg/mL)
3 | CCC1=CN2CC[C@]34c5ccccc5-n5c3c(cc(C(=O)OC)c5=O)[C@H]1C[C@H]24 | 2 (≈ 0.749 µg/mL) | 66 (≈ 24.7 µg/mL) | 66 (≈ 24.7 µg/mL) | > 150 | 133 (≈ 49.8 µg/mL) |  |  |  |  |  | 
4 | CC[C@@]12CCCN3CC[C@@H](c4ccccc4NC(=O)CC1)[C@]32O | 5 (≈ 1.57 µg/mL) | 39 (≈ 12.3 µg/mL) | > 150 | > 150 | > 150 | > 40 | > 40 | > 40 | > 40 | > 40 | 
5 | CC[C@@]12CCCN3CCc4c(n(c5ccccc45)C(=O)C1)[C@H]32 | 5 (≈ 1.47 µg/mL) | 2 (≈ 0.589 µg/mL) | 85 (≈ 25 µg/mL) | > 150 | > 150 |  |  |  |  |  | 
6 | CC[C@]12C=CN3c4ccccc4C(=O)[C@]34CCN(CCC1)[C@H]24 | 2 (≈ 0.589 µg/mL) | 42 (≈ 12.4 µg/mL) | > 150 | > 150 | > 150 | > 40 | > 40 | > 40 | > 40 | > 40 | 
7 | CC[C@@]12CCCN3CC[C@@]4(O)c5ccccc5N(C(=O)CC1)[C@]324 | 2 (≈ 0.625 µg/mL) | > 150 | > 150 | > 150 | > 150 |  |  |  |  |  | 
8 | CC[C@@H]1CN2CC[C@]34c5ccccc5-n5c3c(cc(C(=O)O)c5=O)[C@H]1C[C@H]24 [MELODININE C] | 4 (≈ 1.45 µg/mL) | > 150 | > 150 | > 150 | 69 (≈ 25 µg/mL) |  |  |  |  |  | 
9 | CO/N=C(\C(=O)N[C@@H]1C(=O)N2C(C(=O)O)=C(COC(C)=O)CS[C@H]12)c1csc(N)n1 [CEFOTAXIME] | 0.4 (≈ 0.182 µg/mL) | 0.4 (≈ 0.182 µg/mL) | 1.7 (≈ 0.774 µg/mL) | 0.4 (≈ 0.182 µg/mL) | 1.7 (≈ 0.774 µg/mL) |  |  |  |  |  | 
10 | CC[C@]12C=Cn3c4c(c5ccccc53)CCN(CCC1)[C@@H]42 | 22 (≈ 6.12 µg/mL) | 22 (≈ 6.12 µg/mL) | > 150 | > 150 | > 150 |  |  |  |  |  | 
11 | CCO[C@@H]1C[C@@]2(CC)CCCN3CC[C@]4(C(=O)c5ccccc5N14)[C@H]32 | 4 (≈ 1.36 µg/mL) | 147 (≈ 50 µg/mL) | 147 (≈ 50 µg/mL) | > 150 | > 150 | > 40 | > 40 | > 40 | > 40 | > 40 | 
12 | CO[C@H]1CCN2CCc3c([nH]c4ccccc34)[C@@]3(C(=O)O)CCC=C1[C@H]23 | 4 (≈ 1.41 µg/mL) | 71 (≈ 25 µg/mL) | 71 (≈ 25 µg/mL) | > 150 | > 150 | > 40 | > 40 | > 40 | > 40 | > 40 | 
13 | CC[C@@H]1CN2CC[C@]34c5ccccc5-n5c3c(cc(C(N)=O)c5=O)[C@H]1C[C@H]24 [LEUCONICINE A] | 2 (≈ 0.723 µg/mL) | > 150 | > 150 | > 150 | 69 (≈ 24.9 µg/mL) |  |  |  |  |  | 
14 | COC1=CC(=O)C[C@@H](C)[C@]12Oc1c(Cl)c(OC)cc(OC)c1C2=O [GRISEOFULVIN] |  |  |  |  |  |  |  |  |  |  | MIC [6]: 35 µM (≈ 12.3 µg/mL); MIC [10]: 18 µM (≈ 6.35 µg/mL); MIC [11]: 18 µM (≈ 6.35 µg/mL); MIC [12]: 71 µM (≈ 25 µg/mL); MIC [13]: 35 µM (≈ 12.3 µg/mL); MIC [14]: 9 µM (≈ 3.17 µg/mL); MIC [17]: 9 µM (≈ 3.17 µg/mL)
15 | CC[C@@]12CCCN3CC[C@]4(C(=O)c5ccccc5N4[C@H](OC)C1)[C@H]32 | 5 (≈ 1.63 µg/mL) | 5 (≈ 1.63 µg/mL) | 150 (≈ 49 µg/mL) | > 150 | > 150 | > 40 | > 40 | > 40 | > 40 | > 40 | 
16 | CC[C@@]12CCCN3CC[C@]4(C(=O)c5ccccc5N4[C@@H](OC)[C@H]1O)[C@H]32 | 18 (≈ 6.16 µg/mL) | 73 (≈ 25 µg/mL) | 73 (≈ 25 µg/mL) | > 150 | > 150 | > 40 | > 40 | > 40 | > 40 | > 40 | 
17 | RAUWOLFIA SERPENTINA |  |  |  | > 150 |  |  |  |  |  |  | MIC [1]: 4 µM; MIC [2]: 71 µM; MIC ([3]; DSM 30083 = JCM 1649 = ATCC 11775): 142 µM; MIC [5]: > 150 µM
18 | CC[C@@]12CCCN3CC[C@]4(C(=O)c5ccccc5N4[C@@H](OC)C1)[C@H]32 | 19 (≈ 6.2 µg/mL) | 150 (≈ 49 µg/mL) | 75 (≈ 24.5 µg/mL) | > 150 | > 150 | > 40 | > 40 | > 40 | > 40 | > 40 | 
19 | CC[C@@]12CCCN3CC[C@]4(C(=O)c5ccccc5N4C(=O)C1)[C@H]32 | 2 (≈ 0.621 µg/mL) | 5 (≈ 1.55 µg/mL) | > 150 | > 150 | > 150 | > 40 | > 40 | > 40 | > 40 | > 40 | 
20 | CC[C@]12CCCn3c(C=O)cc(c31)-c1ccccc1NC(=O)CC2 [RHAZINAL] | 2 (≈ 0.645 µg/mL) | 19 (≈ 6.13 µg/mL) | > 150 | > 150 | 77 (≈ 24.8 µg/mL) |  |  |  |  |  | 
21 | CC[C@@]12CCCN3C(=O)C=C(c4ccccc4NC(=O)CC1)[C@]32O | 5 (≈ 1.63 µg/mL) | 2 (≈ 0.653 µg/mL) | > 150 | > 150 | > 150 |  |  |  |  |  | 
22 | CC[C@@]12CCCN3CC[C@]4(C(=O)c5ccccc5N4[C@@H](O)[C@H]1O)[C@H]32 | 19 (≈ 6.24 µg/mL) | 75 (≈ 24.6 µg/mL) | 150 (≈ 49.3 µg/mL) | > 150 | 150 (≈ 49.3 µg/mL) | > 40 | > 40 | > 40 | > 40 | > 40 | 
23 | CC[C@@]12CCCN3C(=O)C[C@H]4c5cc(O)ccc5N(C(=O)CC1)C432 (some centres undefined) | 19 (≈ 6.2 µg/mL) | 19 (≈ 6.2 µg/mL) | 76 (≈ 24.8 µg/mL) | 19 (≈ 6.2 µg/mL) | > 150 |  |  |  |  |  | 

Source: ChEMBL document CHEMBL3868591, “Melokhanines A-J, Bioactive Monoterpenoid Indole Alkaloids with Diverse Skeletons from Melodinus khasianus” (J Nat Prod, 2016)
